# Results taken from ChEMBL document CHEMBL2062509, “Synthesis of benzo-annulated tryptanthrins and their biological properties” (Bioorg Med Chem, 2012).
# Assays:
# T47D = test: Cytotoxicity against human T47D cells after 72 hrs by MTT assay; type: functional, cell-based
# DU-145 = test: Cytotoxicity against human DU145 cells after 72 hrs by MTT assay; type: functional, cell-based; conditions: DU-145, 72 h
# HEK293 = test: Cytotoxicity against human HEK293 cells after 72 hrs by MTT assay; type: cell-based; conditions: HEK293, 72 h
# HCT-15 = test: Cytotoxicity against human HCT15 cells after 72 hrs by MTT assay; type: functional, cell-based; conditions: HCT-15, 72 h
# Bos taurus [1] = organism: Bos taurus; test: Inhibition of calf thymus DNA topoisomerase 1-mediated relaxation of supercoiled pBR322 DNA at 20 uM after 30 mins by agarose gel electrophoresis analysis
# [2] = biological target: DNA topoisomerase 2-alpha (Homo sapiens) (UniProt P11388); test: Inhibition of human DNA topoisomerase 2alpha-mediated relaxation of supercoiled pBR322 DNA at 100 uM after 30 mins by agarose gel electrophoretic analysis
# Procedure, shortened: (§1)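 Human topo IIα (0.2 units) and 100 ng supercoiled pBR322, 30 min at 37 °C with or without compound in 10 mM Tris-HCl pH 7.9, 50 mM NaCl, 5 mM MgCl2, 1 mM EDTA, 1 mM ATP, 15 µg/mL BSA. Quenched with 7 mM EDTA. Resolved on 1% agarose in TAE (25 V, 4 h), ethidium-stained, supercoiled DNA quantified under UV.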
# Bos taurus [3] = organism: Bos taurus; test: Inhibition of calf thymus DNA topoisomerase 1-mediated relaxation of supercoiled pBR322 DNA at 100 uM after 30 mins by agarose gel electrophoresis analysis
# [4] = biological target: DNA topoisomerase 2-alpha (Homo sapiens) (UniProt P11388); test: Inhibition of human DNA topoisomerase 2alpha-mediated relaxation of supercoiled pBR322 DNA at 20 uM after 30 mins by agarose gel electrophoretic analysis; procedure, shortened: as §1
# [5] = system: Mycobacterium tuberculosis; test: Antituberculosis activity against Mycobacterium tuberculosis; type: functional
# HT-1376 = test: Cytotoxicity against human HT-1376 cells; type: functional
# [6] = biological target: T1, Polyunsaturated fatty acid 5-lipoxygenase (Homo sapiens, UniProt P09917); test: Inhibition of 5-lipoxygenase
# T1 sequence (P09917 whole entry): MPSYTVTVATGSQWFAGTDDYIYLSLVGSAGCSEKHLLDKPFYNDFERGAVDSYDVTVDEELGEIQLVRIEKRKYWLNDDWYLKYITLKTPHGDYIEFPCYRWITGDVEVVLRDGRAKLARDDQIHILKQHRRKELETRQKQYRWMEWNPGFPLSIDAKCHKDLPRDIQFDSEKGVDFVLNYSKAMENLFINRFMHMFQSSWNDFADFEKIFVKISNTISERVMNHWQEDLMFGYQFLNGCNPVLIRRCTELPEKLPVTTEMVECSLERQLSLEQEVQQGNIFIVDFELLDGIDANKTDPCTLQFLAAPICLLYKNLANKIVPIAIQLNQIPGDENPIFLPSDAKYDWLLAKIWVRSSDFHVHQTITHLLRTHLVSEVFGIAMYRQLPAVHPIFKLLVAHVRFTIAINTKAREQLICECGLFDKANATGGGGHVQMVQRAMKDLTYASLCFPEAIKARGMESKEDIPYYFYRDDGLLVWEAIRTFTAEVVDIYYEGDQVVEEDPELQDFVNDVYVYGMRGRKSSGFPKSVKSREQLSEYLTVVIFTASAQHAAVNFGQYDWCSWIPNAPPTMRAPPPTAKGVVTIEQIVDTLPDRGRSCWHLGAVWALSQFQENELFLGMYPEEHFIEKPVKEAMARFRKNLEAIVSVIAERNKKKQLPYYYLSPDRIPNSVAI
# Chain of DNA topoisomerase 2-alpha (Homo sapiens) (P11388 whole entry): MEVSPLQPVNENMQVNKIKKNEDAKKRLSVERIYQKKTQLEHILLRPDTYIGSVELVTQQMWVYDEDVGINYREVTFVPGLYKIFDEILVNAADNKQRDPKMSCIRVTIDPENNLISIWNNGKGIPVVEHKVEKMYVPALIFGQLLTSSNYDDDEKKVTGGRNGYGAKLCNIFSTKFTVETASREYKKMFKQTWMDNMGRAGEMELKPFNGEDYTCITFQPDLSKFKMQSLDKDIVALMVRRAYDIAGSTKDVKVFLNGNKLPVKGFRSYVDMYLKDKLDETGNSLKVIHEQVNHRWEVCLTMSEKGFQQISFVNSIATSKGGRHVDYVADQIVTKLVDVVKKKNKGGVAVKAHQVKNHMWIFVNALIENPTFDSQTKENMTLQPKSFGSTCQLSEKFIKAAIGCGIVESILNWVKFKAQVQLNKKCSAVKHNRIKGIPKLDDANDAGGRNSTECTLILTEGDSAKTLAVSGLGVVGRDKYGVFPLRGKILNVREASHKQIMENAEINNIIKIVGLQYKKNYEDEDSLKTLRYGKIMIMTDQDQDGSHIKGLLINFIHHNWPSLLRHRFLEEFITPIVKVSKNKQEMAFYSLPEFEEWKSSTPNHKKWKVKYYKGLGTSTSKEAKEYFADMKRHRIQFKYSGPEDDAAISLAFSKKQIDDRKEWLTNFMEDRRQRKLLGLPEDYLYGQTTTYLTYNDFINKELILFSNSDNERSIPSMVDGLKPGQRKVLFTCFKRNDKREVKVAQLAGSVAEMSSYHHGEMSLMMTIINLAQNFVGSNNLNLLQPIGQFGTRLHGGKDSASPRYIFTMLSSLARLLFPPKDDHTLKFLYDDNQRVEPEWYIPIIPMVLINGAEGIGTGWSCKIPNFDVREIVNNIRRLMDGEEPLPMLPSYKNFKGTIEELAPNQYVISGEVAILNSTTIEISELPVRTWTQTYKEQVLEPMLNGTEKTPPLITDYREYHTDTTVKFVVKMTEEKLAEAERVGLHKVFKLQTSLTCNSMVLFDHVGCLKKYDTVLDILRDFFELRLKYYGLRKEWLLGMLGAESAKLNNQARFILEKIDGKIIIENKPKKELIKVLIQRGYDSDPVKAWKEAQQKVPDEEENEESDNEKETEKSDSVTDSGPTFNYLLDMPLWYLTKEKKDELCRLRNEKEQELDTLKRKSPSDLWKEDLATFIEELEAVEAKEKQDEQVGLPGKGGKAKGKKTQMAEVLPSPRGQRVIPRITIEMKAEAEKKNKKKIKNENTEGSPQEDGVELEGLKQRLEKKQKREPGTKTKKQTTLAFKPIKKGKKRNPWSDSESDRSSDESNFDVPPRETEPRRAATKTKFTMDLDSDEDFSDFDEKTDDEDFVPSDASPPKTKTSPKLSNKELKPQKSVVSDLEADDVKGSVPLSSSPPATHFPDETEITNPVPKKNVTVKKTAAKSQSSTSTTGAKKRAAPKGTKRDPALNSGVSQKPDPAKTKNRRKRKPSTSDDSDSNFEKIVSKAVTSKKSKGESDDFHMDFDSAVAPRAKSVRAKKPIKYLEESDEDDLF
SMILES,IC50 (T47D) [µM],IC50 (DU-145) [µM],IC50 (HEK293) [µM],IC50 (HCT-15) [µM],inhibition (Bos taurus [1]) [%],inhibition [2] [%],inhibition (Bos taurus [3]) [%],inhibition [4] [%],MIC [5] [µg/mL],Activity (HT-1376) [µM],IC50 [6] [µM]
COc1cc([C@@H]2c3cc4c(cc3[C@@H](O[C@@H]3O[C@@H]5CO[C@@H](C)O[C@H]5[C@H](O)[C@H]3O)[C@H]3COC(=O)[C@H]23)OCO4)cc(OC)c1O [ETOPOSIDE],1.21,1.42,0.41,0.28,–,–,–,–,–,–,–
O=C1c2ccc3ccccc3c2-n2c1nc1ccccc1c2=O,22.8,21.4,22.1,12.6,4.1,14,53.4,–,–,–,–
CC[C@@]1(O)C(=O)OCc2c1cc1n(c2=O)Cc2cc3ccccc3nc2-1 [CAMPTOTHECIN],9.17,9.29,7.94,9.92,26.3,–,63.1,–,–,–,–
O=C1c2cc3ccccc3cc2-n2c1nc1cc3ccccc3cc1c2=O,25.7,26.1,2.31,26.2,3.6,12.6,41.9,–,–,–,–
O=C1c2ccccc2-n2c1nc1cc3ccccc3cc1c2=O [BENZO[K]TRYPTANTHRIN],23.1,26,31.5,25.8,–,16,18.8,–,–,–,–
O=C1c2ccc3ccccc3c2-n2c1nc1cc3ccccc3cc1c2=O,34.9,32.3,20.3,24,3.5,53.5,84.1,19.1,–,–,–
O=C1c2cc3ccccc3cc2-n2c1nc1ccccc1c2=O,21.5,17.8,10.7,6.15,5.4,75.9,69.6,5.95,–,–,–
O=C1c2c(ccc3ccccc23)-n2c1nc1ccccc1c2=O,31.3,27.7,25.7,24.7,4.9,8.13,47.8,–,–,–,–
COc1cccc2c1C(=O)c1c(O)c3c(c(O)c1C2=O)C[C@@](O)(C(=O)CO)C[C@@H]3O[C@H]1C[C@H](N)[C@H](O)[C@H](C)O1 [DOXORUBICIN],1.82,–,1,1.76,–,–,–,–,–,–,–
O=C1c2ccccc2-n2c1nc1ccccc1c2=O [TRYPTANTHRIN],14.3,6.22,4.11,8.49,4.09,4.54,68.4,–,10,10,0.15
O=C1c2c(ccc3ccccc23)-n2c1nc1cc3ccccc3cc1c2=O,25.2,34,24.2,32.8,3.8,71.3,39.1,5.83,–,–,–
